Laboratory results published in ChEMBL document CHEMBL2034864, “Synthesis, characterization, antimicrobial activities and QSAR studies of some 10a-phenylbenzo[b]indeno[1,2-e][1,4]thiazin-11(10aH)-ones” (2012).
In brackets after ≈: the same amount, converted by molar mass. Activity calls are given as the source filed them. The rule behind the calls is not given here.

Tests used:
Bacillus subtilis = assay: Antibacterial activity against Bacillus subtilis MTCC 441 after 24 hrs by serial dilution technique; type: functional; conditions: for MIC: Bacillus subtilis, MTCC 441, 24 h
In short: (§1)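 Compounds were dissolved in DMSO as stock, diluted to 100 µg/mL in Luria broth, then two-fold serially diluted from 100 to 1.56 µg/mL. Bacteria were grown in Luria broth at 37 °C, centrifuged and washed three times with PBS. They were inoculated into each dilution in triplicate and incubated 24 h at 37 °C. Growth was read visually and spectrophotometrically. Controls were penicillin, streptomycin and DMSO. MIC is in µmol/mL.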

Staphylococcus aureus = assay: Antibacterial activity against Staphylococcus aureus MTCC 7443 after 24 hrs by serial dilution technique; type: functional; conditions: for MIC: Staphylococcus aureus, MTCC 7443, 24 h; in short: as §1
Pseudomonas aeruginosa = assay: Antibacterial activity against Pseudomonas aeruginosa MTCC 7952 after 24 hrs by serial dilution technique; type: functional; conditions: for MIC: Pseudomonas aeruginosa, MTCC 7952, 24 h; in short: as §1
Candida albicans = assay: Antifungal activity against Candida albicans MTCC 183 after 72 hrs by serial dilution technique; type: functional
In short: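 Compounds were dissolved in DMSO as stock, diluted to 100 µg/mL in potato dextrose broth, then two-fold serially diluted from 100 to 1.56 µg/mL. Fungi were grown in Sabouraud dextrose broth at 28 °C: A. fumigatus for 2–3 weeks, C. albicans for 48 h. Spores were centrifuged, washed in sterile water and inoculated in triplicate, then incubated 72 h at 28 °C. MIC was assigned by CFU assay. Controls were fluconazole and DMSO.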

Aspergillus fumigatus = assay: Antifungal activity against Aspergillus fumigatus MTCC 2550 after 72 hrs by serial dilution technique
Escherichia coli = assay: Antibacterial activity against Escherichia coli MTCC 42 after 24 hrs by serial dilution technique; type: functional; conditions: for MIC: Escherichia coli, MTCC 42, 24 h; in short: as §1
[1] = Candida albicans, MTCC 183, 72 h
[2] = Aspergillus fumigatus, MTCC 2550, 72 h

Row | Structure (SMILES) | -logMIC (Bacillus subtilis) | MIC (Bacillus subtilis) | -logMIC (Staphylococcus aureus) | MIC (Staphylococcus aureus) | -logMIC (Pseudomonas aeruginosa) | MIC (Pseudomonas aeruginosa) | MIC (Candida albicans) | MIC (Aspergillus fumigatus) | MIC (Candida albicans; [1]) | MIC (Aspergillus fumigatus; [2]) | -logMIC (Escherichia coli) | MIC (Escherichia coli) | -logMIC (Candida albicans) | -logMIC (Aspergillus fumigatus)
1 | COc1ccc2c(c1)SC1(c3ccccc3)C(=O)c3ccccc3C1=N2 (stereo unspecified) | 1.15 | 70 µM (≈ 25 µg/mL) | 0.85 | 140 µM (≈ 50 µg/mL) | 1.46 | 35 µM (≈ 12.5 µg/mL) | inactive | inactive |  |  |  |  |  | 
2 | OC(Cn1cncn1)(Cn1cncn1)c1ccc(F)cc1F [FLUCONAZOLE] |  |  |  |  |  |  |  |  | 10.1 µM (≈ 3.09 µg/mL) | 10.1 µM (≈ 3.09 µg/mL) |  |  |  | 
3 | O=C1c2ccccc2C2=Nc3ccc(Br)cc3SC12c1ccc(Cl)cc1 (stereo unspecified) | 1.55 | 28.4 µM (≈ 12.5 µg/mL) | 2.15 | 7.1 µM (≈ 3.13 µg/mL) | 1.24 | 57 µM (≈ 25.1 µg/mL) |  |  | 28.4 µM (≈ 12.5 µg/mL) | 28.4 µM (≈ 12.5 µg/mL) | 1.24 | 56.9 µM (≈ 25.1 µg/mL) | 1.55 | 1.55
4 | COc1ccc(C23Sc4cc(C)ccc4N=C2c2ccccc2C3=O)cc1 (stereo unspecified) | 1.47 | 33.6 µM (≈ 12.5 µg/mL) | 1.17 | 67.3 µM (≈ 25 µg/mL) | 1.17 | 67.3 µM (≈ 25 µg/mL) |  |  | 33.6 µM (≈ 12.5 µg/mL) | 135 µM (≈ 50 µg/mL) | 1.17 | 67.3 µM (≈ 25 µg/mL) | 1.47 | 0.87
5 | O=C1c2ccccc2C2=Nc3ccc(Br)cc3SC12c1ccccc1 (stereo unspecified) | 1.21 | 61.7 µM (≈ 25.1 µg/mL) | 0.91 | 123 µM (≈ 50.1 µg/mL) | 1.81 | 15.4 µM (≈ 6.26 µg/mL) |  |  | 30.8 µM (≈ 12.5 µg/mL) | 30.8 µM (≈ 12.5 µg/mL) | 1.21 | 61.7 µM (≈ 25.1 µg/mL) | 1.51 | 1.51
6 | Cc1ccc(C23Sc4ccccc4N=C2c2ccccc2C3=O)cc1 (stereo unspecified) | 1.14 | 73.2 µM (≈ 25 µg/mL) | 0.53 | 293 µM (≈ 100 µg/mL) | 1.14 | 73.2 µM (≈ 25 µg/mL) | inactive | inactive |  |  |  |  |  | 
7 | Cc1ccc2c(c1)SC1(c3ccccc3)C(=O)c3ccccc3C1=N2 (stereo unspecified) | 0.83 | 146 µM (≈ 50 µg/mL) | 2.35 | 4.5 µM (≈ 1.54 µg/mL) | 1.13 | 73.3 µM (≈ 25 µg/mL) |  |  | 36.6 µM (≈ 12.5 µg/mL) | 73.2 µM (≈ 25 µg/mL) |  |  | 1.44 | 1.14
8 | CN[C@@H]1[C@H](O[C@H]2[C@H](O[C@H]3[C@H](O)[C@@H](O)[C@H](N=C(N)N)[C@@H](O)[C@@H]3N=C(N)N)O[C@@H](C)[C@]2(O)C=O)O[C@@H](CO)[C@H](O)[C@H]1O [STREPTOMYCIN] |  | 10.7 µM (≈ 6.22 µg/mL) |  | 10.7 µM (≈ 6.22 µg/mL) |  | 2.6 µM (≈ 1.51 µg/mL) |  |  |  |  |  | 5.3 µM (≈ 3.08 µg/mL) |  | 
9 | O=C1c2ccccc2C2=Nc3ccccc3SC12c1ccc(Cl)cc1 (stereo unspecified) | 1.46 | 34.6 µM (≈ 12.5 µg/mL) | 0.86 | 138 µM (≈ 50.1 µg/mL) |  |  | inactive | inactive |  |  | 2.37 | 4.3 µM (≈ 1.56 µg/mL) |  | 
10 | COc1ccc2c(c1)SC1(c3ccc(C)cc3)C(=O)c3ccccc3C1=N2 (stereo unspecified) | 1.17 | 67.3 µM (≈ 25 µg/mL) | 0.87 | 135 µM (≈ 50 µg/mL) | 1.47 | 33.6 µM (≈ 12.5 µg/mL) |  |  | 16.8 µM (≈ 6.24 µg/mL) | 67.3 µM (≈ 25 µg/mL) | 2.38 | 4.2 µM (≈ 1.56 µg/mL) | 1.77 | 1.17
11 | COc1ccc(C23Sc4cc(Br)ccc4N=C2c2ccccc2C3=O)cc1 (stereo unspecified) | 2.15 | 7.1 µM (≈ 3.1 µg/mL) | 2.15 | 7.1 µM (≈ 3.1 µg/mL) | 1.24 | 57.4 µM (≈ 25 µg/mL) |  |  | 14.3 µM (≈ 6.24 µg/mL) | 14.3 µM (≈ 6.24 µg/mL) | 1.84 | 14.3 µM (≈ 6.24 µg/mL) | 1.84 | 1.84
12 | Cc1ccc(C23Sc4cc(C)ccc4N=C2c2ccccc2C3=O)cc1 (stereo unspecified) | 0.85 | 141 µM (≈ 50 µg/mL) |  |  | 1.15 | 70.4 µM (≈ 25 µg/mL) |  |  | 70.4 µM (≈ 25 µg/mL) | 141 µM (≈ 50 µg/mL) | 1.45 | 35.2 µM (≈ 12.5 µg/mL) | 1.15 | 0.85
13 | COc1ccc2c(c1)SC1(c3ccc(Cl)cc3)C(=O)c3ccccc3C1=N2 (stereo unspecified) | 1.5 | 31.9 µM (≈ 12.5 µg/mL) | 1.8 | 15.9 µM (≈ 6.23 µg/mL) | 1.19 | 63.9 µM (≈ 25 µg/mL) |  |  | 31.9 µM (≈ 12.5 µg/mL) | 31.9 µM (≈ 12.5 µg/mL) | 1.19 | 63.9 µM (≈ 25 µg/mL) | 1.5 | 1.5
14 | Cc1ccc(C23Sc4cc(Br)ccc4N=C2c2ccccc2C3=O)cc1 (stereo unspecified) | 1.53 | 29.8 µM (≈ 12.5 µg/mL) | 0.92 | 119 µM (≈ 50.1 µg/mL) | 1.23 | 59.4 µM (≈ 25 µg/mL) |  |  | 119 µM (≈ 50.1 µg/mL) | 119 µM (≈ 50.1 µg/mL) | 1.23 | 59.4 µM (≈ 25 µg/mL) | 0.92 | 0.92
15 | COc1ccc(C23Sc4ccccc4N=C2c2ccccc2C3=O)cc1 (stereo unspecified) |  |  | 0.85 | 140 µM (≈ 50 µg/mL) |  |  | inactive | inactive |  |  | 1.15 | 70 µM (≈ 25 µg/mL) |  | 
16 | COc1ccc(C23Sc4cc(OC)ccc4N=C2c2ccccc2C3=O)cc1 (stereo unspecified) | 2.4 | 4 µM (≈ 1.55 µg/mL) | 1.79 | 16.1 µM (≈ 6.24 µg/mL) |  |  |  |  | 64.5 µM (≈ 25 µg/mL) | 64.5 µM (≈ 25 µg/mL) | 1.79 | 16.1 µM (≈ 6.24 µg/mL) | 1.19 | 1.19
17 | Cc1ccc2c(c1)SC1(c3ccc(Cl)cc3)C(=O)c3ccccc3C1=N2 (stereo unspecified) | 1.18 | 66.5 µM (≈ 25 µg/mL) |  |  | 1.18 | 66.6 µM (≈ 25 µg/mL) |  |  | 66.6 µM (≈ 25 µg/mL) | 133 µM (≈ 50.1 µg/mL) | 1.18 | 66.6 µM (≈ 25 µg/mL) | 1.18 | 0.88
18 | O=C1c2ccccc2C2=Nc3ccccc3SC12c1ccccc1 (stereo unspecified) | 1.12 | 76.4 µM (≈ 25 µg/mL) | 0.82 | 153 µM (≈ 50 µg/mL) | 1.42 | 38.2 µM (≈ 12.5 µg/mL) |  |  | 76.4 µM (≈ 25 µg/mL) | 76.4 µM (≈ 25 µg/mL) | 1.42 | 38.2 µM (≈ 12.5 µg/mL) | 1.12 | 1.12
19 | CC1(C)S[C@@H]2[C@H](NC(=O)Cc3ccccc3)C(=O)N2[C@H]1C(=O)O [PENICILLIN G] |  | 4.6 µM (≈ 1.54 µg/mL) |  | 4.6 µM (≈ 1.54 µg/mL) |  | 18.7 µM (≈ 6.25 µg/mL) |  |  |  |  |  | 37.4 µM (≈ 12.5 µg/mL) |  | 
